Laboratory results taken from article PMC9366947 (ACS Omega, 2022).
Marks after values point to notes of the source that are not given here.

Legend:
[1] = Oral dose pharmacokinetics; assay type: in vivo, Sprague–Dawley rats; details: rat; for AUC(0-t) / Kp / Kp at 24 h / Cmax: male, Sprague-Dawley, po, 2 mg/kg; for Kp / Kp at 24 h: brain/plasma; for Cmax (brain): oral 2 mg/kg, Table 1
Summary of the method: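 Adult male Sprague–Dawley rats, cassette dosing by oral gavage at 2.0 mg/kg (0.4 mg/mL in 0.25% methyl cellulose/water), n=3 per time point (15 min, 40 min, 2 h, 6 h, 24 h). Under ketamine/xylazine i.p., blood taken by cardiac puncture and brains collected. Brain homogenised in methanol; plasma and brain extracts cleaned up by solid-phase extraction and quantified by UPLC–MS/MS. Values are means.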

Partition coefficient = assay type: physicochemical; details: n-octanol/water, shake flask
Summary of the method: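 Miniaturised shake flask. Octanol stock (1000 μg/mL) mixed with presaturated n-octanol and presaturated water, shaken overnight at 500 rpm, then centrifuged 20 min at 16 000 RCF. Both layers read by UV absorbance at 300 nm against calibration curves; run in triplicate.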

[2] = test system: pentylenetetrazol-induced clonic and tonic convulsions in mice; assay: PTZ seizures after oral dosing in mice; assay type: in vivo, C57BL/6N mice; details: for peak time of efficacy / effect on latency to produce convulsions: 10 mg/kg oral, 70 mg/kg PTZ; for effect on latency to produce convulsions: 2 to 8 h after dosing; for lethality/number tested, 2 h: 2 h pretreatment; for lethality/number tested, 2 h / lethality/number tested, 4 h / lethality/number tested, 8 h: 60 min observation
Summary of the method: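 Male C57BL/6N mice dosed orally (1% carboxymethylcellulose, 10 mL/kg). After the pretreatment interval, PTZ 70 mg/kg s.c. in 0.9% NaCl. Lethality and latency to death recorded over 60 min. Deaths compared with the vehicle + PTZ group by Fisher's exact test; n=6–7 per group.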

Kinetic = assay type: physicochemical; details: water, 37 °C
[3] = Thermodynamic equilibrium solubility in water and other solvents; assay type: physicochemical; details: spectroscopic method
[4] = oral, 4 h pretreatment, PTZ 70 mg/kg
[5] = oral, 8 h pretreatment, PTZ 70 mg/kg

Row | SMILES | AUC(0-t) ([1]; brain) [µM·h] | Kp [1] | Kp at 24 h [1] | AUC(0-t) ([1]; plasma) [µM·h] | Cmax ([1]; plasma) [nM] | Cmax (brain) [1] [nM] | log P (Partition coefficient) | peak time of efficacy [2] | effect on latency to produce convulsions [2] | lethality/number tested, 2 h ([2]; oral, PTZ 70 mg/kg) | lethality/number tested, 4 h [2, 4] | lethality/number tested, 8 h [2, 5] | persistence in solution state (supersaturation) vs free base (Kinetic) | improvement in water solubility, salt form vs free base [3] | latency to death, 4 h [2, 4] [s] | latency to death, 8 h [2, 5] [s]
1 | C#Cc1ccc2c(c1)C(c1ccccn1)=NCc1c(-c3cnco3)ncn1-2 [KRM-II-81, 5-(8-Ethynyl-6-(pyridin-2-yl)-4H-benzo[f]imidazo[1,5-a][1,4]diazepin-3-yl)oxazole] | 2.69 | 0.32 | 0.77 | 3.59 | 1830 | 594.2 | 1.763 ± 0.12 | about 2 h | approximately a doubling of the latency to produce convulsions | 0/6 ^a | 0/6 ^a | 0/6 ^a | – | – | – | –
2 | C#Cc1ccc2c(c1)C(c1ccccn1)=NCc1c(-c3cnco3)ncn1-2.Cl [KRM-II-81·HCl, 2-(8-Ethynyl-3-(oxazol-5-yl)-4H-benzo[f]imidazo[1,5-a][1,4]diazepin-6-yl)pyridin-1-ium Chloride] | 2.66 | 0.52 | 1 | 2.66 | 1320 | 689.1 | 0.53 ± 0.06 | about 2 h | approximately a doubling of the latency to produce convulsions | 0/6 ^a | 1/6 | 1/6 | remain in the solution state for a longer period of time | Approximately 13 fold | 15.68 | 43.00
